The source made the active and inactive calls. The rule behind the calls is not given here.
Legend:
[1] = Toxicity in ip dosed BALB/c mouse assessed as maximum tolerated dose measured after 2 weeks; assay type: organism-based; conditions: BALB/c, in vivo
Summary of the method: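 Healthy BALB/c mice, compound in 20% DMSO/saline, single i.p. dose. One mouse each at 200, 100 and 50 mg/kg, then 25, 12.5 and 6.25 mg/kg if needed, repeated until a tolerated dose was found. Last test repeated once. Mice weighed daily for 8 days; euthanized at >20% weight loss or overt toxicity. Morbidity/mortality followed over 2 weeks; triplicate experiments.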

[2] = system: DU-145; experiment: Cytotoxicity against human DU-145 cells assessed as reduction in cell viability at 5 to 10 nM incubated for 48 hrs by MTT assay; assay type: functional, cell-based; conditions: dose 5-10 nM
Summary of the method: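 DU145 cells in DMEM with 10% FBS were seeded at 14 000 cells/well and allowed to adhere for 24 h. Test agents were diluted from 10 mM DMSO stocks (100, 50, 25 µM; 10, 5, 1.25 nM) and applied in triplicate for 48 h at 37 °C, 5% CO2, with DMSO as vehicle. Read-out was 250 µg/mL MTT for 4 h, DMSO solubilization, and A570 with 690 nm reference. Values normalized to DMSO.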

[3] = biological target: Histone deacetylase 1 (Homo sapiens, UniProt Q13547); experiment: Inhibition of HDAC1 in human DU-145 cells assessed as increase in histone H3 acetylation after 24 hrs by immunofluorescence microscopy; assay type: cell-based
[4] = biological target: Histone deacetylase (Homo sapiens) (UniProt Q13547+O15379+Q9UBN7+Q92769+Q9UQL6+Q8WUI4+Q9BY41+Q96DB2+P56524+Q9UKV0+Q969S8); conditions: DU-145, dose 10.0 nM, time 24.0 hrs

Sequence of Histone deacetylase 1 (Q13547 whole entry): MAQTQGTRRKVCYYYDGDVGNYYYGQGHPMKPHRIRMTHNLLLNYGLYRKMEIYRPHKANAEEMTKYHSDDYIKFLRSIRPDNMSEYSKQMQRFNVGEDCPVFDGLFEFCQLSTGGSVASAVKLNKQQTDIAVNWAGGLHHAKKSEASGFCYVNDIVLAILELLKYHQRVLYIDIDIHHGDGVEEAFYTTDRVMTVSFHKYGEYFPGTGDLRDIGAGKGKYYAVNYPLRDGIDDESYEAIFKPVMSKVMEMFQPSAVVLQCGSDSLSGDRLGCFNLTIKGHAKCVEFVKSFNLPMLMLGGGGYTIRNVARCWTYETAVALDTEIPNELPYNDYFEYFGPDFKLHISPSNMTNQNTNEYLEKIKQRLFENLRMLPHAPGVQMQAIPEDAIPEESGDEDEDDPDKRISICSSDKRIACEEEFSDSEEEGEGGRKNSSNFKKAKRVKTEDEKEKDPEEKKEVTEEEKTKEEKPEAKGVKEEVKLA

Question: With C/C=C1\NC(=O)[C@H]2CSSCC/C=C/[C@H](CC(=O)N[C@H](C(C)C)C(=O)N2)OC(=O)[C@H](C(C)C)NC1=O [ROMIDEPSIN] as the compound, how does the MTD at 336 h [1] read?
Answer: > 200 mg/kg

Question: What about the Activity [2] of the same compound?
Answer: Active

Question: What about the IC50 [3] of the same compound?
Answer: 1.4 nM

Question: What about the inhibition [4] of the same compound?
Answer: Active

Source: ChEMBL document CHEMBL5046273, “Development of a Novel, Small-Molecule Brain-Penetrant Histone Deacetylase Inhibitor That Enhances Spatial Memory Formation in Mice” (J Med Chem, 2022)
